Measured values taken from ChEMBL document CHEMBL5107959, “Structure-activity relationships of valine, tert-leucine, and phenylalanine amino acid-derived synthetic cannabinoid receptor agonists related to ADB-BUTINACA, APP-BUTINACA, and ADB-P7AICA” (RSC Med Chem, 2022).

Legend:
Cannabinoid receptor 1 [1] = biological target: T1, Cannabinoid receptor 1 (Homo sapiens, UniProt P21554); assay: Agonist activity at CB1 receptor (unknown origin) expressed in human HEK293T cells co-expressing beta-arrestin2 assessed as beta-arrestin2 recruitment by measuring maximal luminescence using furimazine as substrate at 100 uM by Nano-Glo live cell reagent assay relative to CP55940; assay type: functional, cell-based
T1 sequence (P21554 whole entry): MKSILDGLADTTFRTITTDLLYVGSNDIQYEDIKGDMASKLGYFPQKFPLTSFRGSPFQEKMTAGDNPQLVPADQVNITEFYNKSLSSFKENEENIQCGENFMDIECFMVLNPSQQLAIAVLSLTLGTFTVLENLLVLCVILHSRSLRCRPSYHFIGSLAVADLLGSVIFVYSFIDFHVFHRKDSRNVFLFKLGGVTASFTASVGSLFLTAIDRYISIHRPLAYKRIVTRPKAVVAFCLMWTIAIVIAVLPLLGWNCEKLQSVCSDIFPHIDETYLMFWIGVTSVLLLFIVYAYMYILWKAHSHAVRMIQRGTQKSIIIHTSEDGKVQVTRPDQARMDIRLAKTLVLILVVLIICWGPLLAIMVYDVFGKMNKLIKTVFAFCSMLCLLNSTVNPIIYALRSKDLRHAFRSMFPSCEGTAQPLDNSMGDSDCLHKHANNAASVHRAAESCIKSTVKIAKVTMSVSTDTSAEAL
Method in brief: (§1)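 βarr2 recruitment by NanoBiT split-luciferase complementation in HEK293T stably expressing CB1-βarr2 or CB2-βarr2. Cells seeded on poly-D-lysine overnight, washed into Opti-MEM. Nano-Glo Live Cell reagent (furimazine) equilibrated 10 min, then compound added and luminescence followed 2 h. […] Value read at highest tested concentration, 100 μM. Duplicates, ≥3 independent experiments.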

Cannabinoid receptor 1 [2] = biological target: T1, Cannabinoid receptor 1; assay: Displacement of [3H]-CP55940 from human CB1 receptor expressed in human HEK293-EBNA cells incubated for 60 mins by radioligand competitive binding assay based liquid scintillation counter; assay type: cell-based
Cannabinoid receptor 2 [3] = biological target: T2, Cannabinoid receptor 2 (Homo sapiens, UniProt P34972); assay: Agonist activity at CB2 receptor (unknown origin) expressed in human HEK293T cells co-expressing beta-arrestin2 assessed as beta-arrestin2 recruitment using furimazine as substrate by Nano-Glo live cell reagent assay; assay type: functional, cell-based
T2 sequence (P34972 whole entry): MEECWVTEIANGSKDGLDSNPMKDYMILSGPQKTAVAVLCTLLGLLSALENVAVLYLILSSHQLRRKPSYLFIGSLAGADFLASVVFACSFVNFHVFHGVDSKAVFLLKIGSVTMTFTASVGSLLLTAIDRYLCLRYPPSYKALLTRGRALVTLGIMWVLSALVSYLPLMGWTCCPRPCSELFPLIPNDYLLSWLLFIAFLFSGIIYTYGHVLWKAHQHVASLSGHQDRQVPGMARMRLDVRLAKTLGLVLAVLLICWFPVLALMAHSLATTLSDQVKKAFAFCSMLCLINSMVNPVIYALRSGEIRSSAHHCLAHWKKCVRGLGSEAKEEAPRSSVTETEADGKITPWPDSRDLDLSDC
Method in brief: (§2)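 βarr2 recruitment by NanoBiT split-luciferase complementation in HEK293T stably expressing CB1-βarr2 or CB2-βarr2. Nano-Glo Live Cell reagent (furimazine) equilibrated 10 min before compound, then luminescence monitored continuously 2 h. Stocks in methanol, diluted in MeOH/Opti-MEM. EC50 from four-parameter logistic fit. Duplicates in ≥3 independent experiments.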

Cannabinoid receptor 1 [4] = biological target: T1, Cannabinoid receptor 1; assay: Agonist activity at human CB1 receptor expressed in mouse AtT20 cells assessed as maximal agonist effect by measuring fluorescence at 10 uM incubated for 60 mins by FLIPR membrane potential assay relative to CP55940; assay type: functional, cell-based
Method in brief: (§3)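 AtT20 FlpIn cells stably expressing human CB1 or CB2, plated overnight in L-15 with 1% FBS. Loaded 60 min at 37 °C with FLIPR blue membrane potential dye, pH 7.4 buffer. Fluorescence (ex 530/em 565 nm) read every 2 s; 2 min baseline, then drug added. Change in fluorescence versus baseline minus vehicle (DMSO 0.1%/BSA 0.01% final), normalised to 1 μM CP55,940. Response taken at 10 μM where <50% change.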

Cannabinoid receptor 1 [5] = biological target: T1, Cannabinoid receptor 1; assay: Agonist activity at CB1 receptor (unknown origin) expressed in human HEK293T cells co-expressing beta-arrestin2 assessed as beta-arrestin2 recruitment using furimazine as substrate by Nano-Glo live cell reagent assay; assay type: functional, cell-based; method in brief: as §2
Cannabinoid receptor 2 [6] = biological target: T2, Cannabinoid receptor 2; assay: Displacement of [3H]-CP55940 from N-terminal 3HA-tagged human CB2 receptor expressed in human HEK293-EBNA cells incubated for 60 mins by radioligand competitive binding assay based liquid scintillation counter; assay type: cell-based
Cannabinoid receptor 2 [7] = biological target: T2, Cannabinoid receptor 2; assay: Agonist activity at human CB2 receptor expressed in mouse AtT20 cells assessed as maximal agonist effect by measuring fluorescence at 10 uM incubated for 60 mins by FLIPR membrane potential assay relative to CP55940; assay type: functional, cell-based; settings: filed as agonist; method in brief: as §3
Cannabinoid receptor 2 [8] = biological target: T2, Cannabinoid receptor 2; assay: Agonist activity at CB2 receptor (unknown origin) expressed in human HEK293T cells co-expressing beta-arrestin2 assessed as beta-arrestin2 recruitment by measuring maximal luminescence using furimazine as substrate at 100 uM by Nano-Glo live cell reagent assay relative to CP55940; assay type: functional, cell-based; settings: filed as agonist; method in brief: as §1
[9] = Toxicity in C57BL/6J mouse assessed as reduction in body temperature upto 10 mg/kg,ip measured after 2.5 hrs by radio-biotelemetry analysis; assay type: organism-based; settings: in vivo
Method in brief: (§4)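 Male C57BL/6J mice (four per cohort) fitted with intraperitoneal biotelemetry transmitters, 10 days' recovery. Compound in EtOH/polysorbate 80/saline (5:5:90) given i.p. at 10 μL/g after baseline vehicle injection; escalating doses 0.03 to 10 mg/kg, one every three days.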

Cannabinoid receptor 2 [10] = biological target: T2, Cannabinoid receptor 2; assay: Agonist activity at human CB2 receptor expressed in mouse AtT20 cells incubated for 60 mins by FLIPR membrane potential assay; assay type: functional, cell-based
Cannabinoid receptor 1 [11] = biological target: T1, Cannabinoid receptor 1; assay: Agonist activity at human CB1 receptor expressed in mouse AtT20 cells incubated for 60 mins by FLIPR membrane potential assay; assay type: functional, cell-based
Cannabinoid receptor 1 [12] = biological target: T1, Cannabinoid receptor 1; assay: Agonist activity at human CB1 receptor expressed in mouse AtT20 cells at 10 uM incubated for 60 mins by FLIPR membrane potential assay; assay type: functional, cell-based; method in brief: as §3
[13] = Toxicity in C57BL/6J mouse assessed as reduction in body temperature at 10 mg/kg,ip measured after 2.5 hrs by radio-biotelemetry analysis; assay type: organism-based; settings: in vivo; method in brief: as §4
[14] = Toxicity in C57BL/6J mouse assessed as reduction in body temperature at 0.1 mg/kg,ip measured after 2.5 hrs by radio-biotelemetry analysis; assay type: organism-based; settings: in vivo; method in brief: as §4

Compound | Emax (Cannabinoid receptor 1 [1]; filed as agonist) [%] | Ki (Cannabinoid receptor 1 [2]) [nM] | EC50 (Cannabinoid receptor 2 [3]) [nM] | Emax (Cannabinoid receptor 1 [4]; filed as agonist) [%] | EC50 (Cannabinoid receptor 1 [5]; read-out: EC50) [nM] | Ki (Cannabinoid receptor 2 [6]) [nM] | Emax (Cannabinoid receptor 2 [7]) [%] | Emax (Cannabinoid receptor 2 [8]) [%] | Activity [9] | EC50 (Cannabinoid receptor 2 [10]) [nM] | EC50 (Cannabinoid receptor 1 [11]) [nM] | Emax (Cannabinoid receptor 1 [1]) [%] | Emax (Cannabinoid receptor 1 [4]) [%] | EC50 (Cannabinoid receptor 1 [5]; read-out: pEC50 (converted)) [nM] | Activity (Cannabinoid receptor 1 [12]) [%] | Activity [13] | Activity [14]
CCCCn1nc(C(=O)N[C@@H](Cc2ccccc2)C(N)=O)c2ccccc21 | 216 | 25.1 | 17 | 95 | 1170 | 39.8 | 99 | 71 | Toxic | 6.8 | 161 |  |  |  |  |  | 
CCCCn1cc(C(=O)N[C@@H](Cc2ccccc2)C(N)=O)c2ccccc21 | 50 | 307 | 209 | 93 | 15500 | 148 | 92 | 76 |  | 40 | 5100 |  |  |  |  |  | 
CCCCCn1cc(C(=O)c2cccc3ccccc23)c2ccccc21 | 310 | 2.56 | 7.3 | 116 | 35.5 | 9.55 | 87 | 58 |  | 22 | 18 |  |  |  |  |  | 
CCCCn1cc(C(=O)N[C@H](C(N)=O)C(C)C)c2cccnc21 | 44 | 501 | 4620 | 104 | > 60800 | 891 | 100 | 88 |  | 202 | 1490 |  |  |  |  |  | 
CCCCn1cc(C(=O)N[C@H](C(N)=O)C(C)(C)C)c2ccccc21 | 756 | 1.34 | 4.44 | 115 | 139 | 1.32 | 103 | 92 |  | 6 | 6 |  |  |  |  |  | 
CCCCn1cc(C(=O)N[C@@H](Cc2ccccc2)C(N)=O)c2cccnc21 |  | 538 | 3630 |  | > 1050 | 2190 | 79 | 53 |  | 319 |  | < 5 | 19 | 1050 | < 50 |  | 
CCCCCn1cc(C(=O)N[C@H](C(N)=O)C(C)C)c2cccnc21 | 278 | 49.5 | 694 | 112 | 4150 | 251 | 93 | 70 |  | 47 | 101 |  |  |  |  |  | 
CCCCCn1cc(C(=O)N[C@H](C(N)=O)C(C)(C)C)c2cccnc21 | 544 | 3.94 | 22.2 |  | 147 | 20.4 | 108 | 102 |  | 7.1 | 5.8 |  |  |  |  | Non-Toxic | 
CCCCn1nc(C(=O)N[C@H](C(N)=O)C(C)(C)C)c2ccccc21 | 728 | 0.299 | 1.79 | 113 | 19 | 0.912 | 101 | 83 |  | 4.1 | 0.67 |  |  |  |  |  | Toxic
CCCCn1cc(C(=O)N[C@H](C(N)=O)C(C)(C)C)c2cccnc21 | 406 | 15.5 | 120 | 117 | 2890 | 40.7 | 103 | 85 |  | 21 | 88 |  |  |  |  |  | 
CCCCn1nc(C(=O)N[C@H](C(N)=O)C(C)C)c2ccccc21 | 622 | 1.18 | 13.7 | 114 | 187 | 6.46 | 103 | 91 |  | 4.2 | 7.4 |  |  |  |  |  | 
CCCCn1cc(C(=O)N[C@H](C(N)=O)C(C)C)c2ccccc21 | 390 | 12.2 | 283 | 107 | 3300 | 77.6 | 106 | 94 |  | 28 | 53 |  |  |  |  |  | 
CCCCCn1cc(C(=O)N[C@@H](Cc2ccccc2)C(N)=O)c2cccnc21 |  | 437 | 766 |  | > 100000 | 794 | 78 | 52 |  | 381 |  | 6 | 30 |  | < 50 |  | 
